Assay outcomes: PubChem BioAssay, Sanford-Burnham Center for Chemical Genomics
This is a sample that favours compounds with a hit; in the whole collection about 1.3% have one here.
PfGluPho inh: PfG6PD (Plasmodium falciparum) enzyme inhibition; actives 0.78% (n = 350,000); AID 504690; PfGluPho enzyme, NADPH resazurin-diaphorase fluorescence; inhibition, % at 20 µM;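 active = inhibition reaching at least a set limit at 20 µM in the primary screen, cut at about 59% in these data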;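 note: 0% = DMSO wells with substrate and 100% = DMSO wells lacking glucose-6-phosphate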
HKDC1 inhibitor: HKDC1 (human) hexokinase inhibition; recombinant HKDC1, G6PDH/diaphorase resazurin coupled fluorescence; inhibition, % at 20 µM; AID 493160; Q2TB90; actives 0.16% (n = 340,000);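 active = inhibition above about 35% when tested at 20 µM, limit read from the data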;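 note: plate controls were DMSO wells with enzyme for no effect and DMSO wells lacking enzyme for full effect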
Target sequence (Q2TB90 whole entry, looked up): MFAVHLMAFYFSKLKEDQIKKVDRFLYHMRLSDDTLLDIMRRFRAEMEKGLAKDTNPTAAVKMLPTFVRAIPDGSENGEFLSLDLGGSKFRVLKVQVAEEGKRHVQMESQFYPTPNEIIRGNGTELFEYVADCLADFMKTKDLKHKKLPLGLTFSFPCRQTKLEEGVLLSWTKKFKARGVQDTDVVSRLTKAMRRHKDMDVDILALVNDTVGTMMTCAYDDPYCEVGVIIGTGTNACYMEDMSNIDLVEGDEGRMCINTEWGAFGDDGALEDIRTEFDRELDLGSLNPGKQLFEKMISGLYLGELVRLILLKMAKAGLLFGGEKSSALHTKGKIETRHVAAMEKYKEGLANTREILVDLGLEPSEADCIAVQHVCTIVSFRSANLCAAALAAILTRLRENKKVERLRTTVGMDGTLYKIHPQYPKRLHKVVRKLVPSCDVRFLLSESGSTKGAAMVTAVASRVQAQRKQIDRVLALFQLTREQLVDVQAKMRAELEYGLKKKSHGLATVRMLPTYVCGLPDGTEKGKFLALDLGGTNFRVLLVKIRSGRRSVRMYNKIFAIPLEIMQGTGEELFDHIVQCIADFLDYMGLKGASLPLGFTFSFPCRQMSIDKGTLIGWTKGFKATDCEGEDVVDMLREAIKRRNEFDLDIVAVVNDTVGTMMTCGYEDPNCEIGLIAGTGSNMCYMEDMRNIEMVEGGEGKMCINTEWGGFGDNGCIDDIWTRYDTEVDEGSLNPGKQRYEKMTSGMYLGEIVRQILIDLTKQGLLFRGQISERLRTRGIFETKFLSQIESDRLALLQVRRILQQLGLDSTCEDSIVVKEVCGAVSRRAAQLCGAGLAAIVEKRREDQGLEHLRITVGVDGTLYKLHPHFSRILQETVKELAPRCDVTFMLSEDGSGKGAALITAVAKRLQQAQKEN
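Assay system: recombinant HKDC1 hexokinase; detection: coupled resazurin fluorescence, excitation 525 nm, emission 613 nm; benchmarks: DMSO-plus-enzyme-mix negative control, buffer-substituted positive control; compound dosing: single 20 µM dose; schedule: 90 min at room temperature in dark; also added: glucose plus 1 mM ATP as hexokinase substrates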
Diaphorase inh: inhibits diaphorase or chemically oxidizes, flagging diaphorase assay artifacts; inhibition, % at 20 µM; actives 0.69% (n = 190,000); AID 1217; diaphorase resazurin-to-resorufin fluorescence, NADH, 16 min; bacterial (C. kluyveri) enzyme, not human;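 active = primary screen inhibition at 20 µM above a set limit, cut at about 50% in these data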;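 note: plate controls were DMSO with full reaction for no effect and wells lacking NADH for full effect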
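System: Diaphorase enzyme from Clostridium kluyveri | Amount: Enzyme working solution with 0.14 U/mL diaphorase | Benchmarks: No-NADH positive control and DMSO neutral control | Signal: Fluorescence of resorufin formed from resazurin, Ex 544/Em 590 nm | Schedule: 16-min room-temperature incubation before reading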
Diaph act CS: activates diaphorase or chemically reduces, flagging diaphorase assay artifacts; AID 1229; activation factor at 20 µM; actives 0.005% (n = 190,000); Diaphorase/resazurin coupled assay, resorufin fluorescence, 16 min; active compounds read high; 1 = vehicle wells, 0 = NADH-free wells;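 active = diaphorase activity raised at least twofold by the compound at 20 µM; inactive = activation factor below 2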
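Test system: Clostridium kluyveri diaphorase, purified enzyme; input: enzyme 0.07 U/mL final; buffer or medium: 50 mM HEPES pH 7.4 with 4.542 mM MgCl2, 0.005% Tween 20; also added: 0.114 mM NADH and 0.1 mM resazurin, final amounts; schedule: 16 min enzyme reaction, ambient temperature; technique: fluorescence of resorufin, 544 nm excitation, 590 nm emission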
G6PDH counter: inhibits Leuconostoc G6PDH, flagging false hits in G6PDH-based assays; Purified L. mesenteroides G6PDH, diaphorase/resazurin coupled fluorescence, 45 min; inhibition, % at 5 µM; actives 0.12% (n = 200,000); in the data active = inhibition above about 50%
PfG6PD confirm: confirmation of Plasmodium falciparum G6PD inhibitors; shares compounds with PfGluPho inh; recombinant PfGluPho, NADPH-diaphorase-resazurin fluorescence; inhibition, % at 20 µM; actives 34% (n = 2,400);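 active = inhibition of at least 50% at 20 µM in any single replicate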;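 note: 0% = DMSO with substrate and 100% = DMSO lacking glucose-6-phosphate substrate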
Diaphorase 10uM: counter-screen for P. falciparum G6PD inhibitors: diaphorase inhibitors, oxidizers; shares compounds with PfGluPho inh; diaphorase-coupled resazurin reduction, fluorescence, NADPH 10 uM; inhibition, % at 20 µM; actives 39% (n = 820); AID 504862;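 active = average inhibition reaching 50% or more with the compound at 20 µM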;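 note: resorufin red fluorescence formed as diaphorase reduces resazurin using NADPH; 0% = DMSO with enzyme and 100% = DMSO without enzyme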
Diaphorase 30uM: counter-screen for P. falciparum G6PD inhibitors: diaphorase inhibitors, oxidizers. shares compounds with PfGluPho inh. inhibition, % at 20 µM. actives 29% (n = 820). AID 504863. Diaphorase/resazurin coupled assay, resorufin fluorescence, 30 uM NADPH;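 active = inhibition averaging 50% or more, tested at 20 µM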;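 note: 0% = DMSO with enzyme and 100% = DMSO wells lacking diaphorase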
Active calls of the source: *; nt = not tested or not shown.

SMILES	PfGluPho inh	HKDC1 inhibitor	Diaphorase inh	Diaph act CS	G6PDH counter	PfG6PD confirm	others
CC(C)c1nnc(NC(=O)c2ccc3c(c2)OCO3)s1	73*	4	4	1	33	20
CCc1ccc(CC)c(S(=O)(=O)Nc2ccc(C(=O)O)c(O)c2)c1	-10	10	12	0.9	-13	nt
O=C(NCc1ccco1)c1cccnc1-c1nc2ccccc2s1	60*	8	7	0.9	-12	25
CCn1c(SCc2nc3scc(-c4ccccc4)c3c(=O)[nH]2)nnc1-c1cccs1	47	9	34	0.7	-18	49*	Diaphorase 10uM=49;Diaphorase 30uM=43
CCOC(=O)c1ccc(/[N+]([O-])=C/c2ccccc2)cc1	90*	-1	nt	nt	nt	97*	Diaphorase 10uM=49;Diaphorase 30uM=8
Cc1cc(S(=O)(=O)ON2C(=O)c3ccccc3C2=O)ccc1F	65*	4	nt	nt	nt	6
COc1ccc2c(c1)-c1ccccc1S(=O)(=O)N(C)C2	51	-2	nt	nt	nt	nt
Cc1cccc(/C=N/NC(=O)c2ccc(NC(=O)c3ccccc3Cl)cc2)n1	-13	-7	nt	nt	nt	nt
Cc1ccc(Cl)cc1NC(=O)c1cc2ccccc2cc1O	61*	-2	nt	nt	nt	4
COc1ccc(C(=O)Nc2nc3ccccc3s2)c(OC)c1	76*	3	nt	nt	nt	13
Cn1c(=O)n(Cc2ccccc2Cl)c(=O)c2c1[nH]c(=S)n2C	60*	-5	nt	nt	nt	33
CCn1c(C)nnc1SCC(=O)Nc1cccc(C(F)(F)F)c1	1	-2	nt	nt	nt	nt
O=c1[nH]c(=O)c2[nH]c(=S)n(-c3ccccc3)c2[nH]1	64*	-6	nt	nt	nt	37
CCC1(Cc2ccccc2)NC(=O)c2ccccc2O1 (centres undefined)	0	-1	1	1	6	nt
CN1CCSc2ccc(C(=O)NCc3cccc(F)c3)cc21	69*	2	nt	nt	nt	-20
Cc1ncsc1C(=O)Nc1nc2c(s1)CCCC2	-1	-5	-8	1.1	6	nt
CCOc1ccc2nc(NC(=O)C34CC5CC(CC(NC(C)=O)(C5)C3)C4)sc2c1	16	12	nt	nt	nt	nt
O=C1OC(c2ccccc2)(c2ccc3cc(O)ccc3c2)c2ccccc21 (centres undefined)	62*	15	nt	nt	nt	-10
Cc1ccccc1C(=O)NN1C(=O)CSC1=S	-15	0	3	1	-10	nt
O=C(NC(=S)NNC(=O)c1cc2ccccc2cc1O)c1ccco1	-26	-33	41	0.6	-4	nt
COc1cc2nncc(SC)c2cc1OC	6	-2	nt	nt	nt	nt
COc1ccc(-c2cn3cc(C)ccc3n2)cc1OC	61*	-1	-2	1	-15	43
Cc1ccc2[nH]c3c(N4CCN(Cc5ccccc5)CC4)ncnc3c2c1	9	2	3	1	2	nt
O=C(O)C(Cc1ccccc1)NS(=O)(=O)c1ccc(Cl)cc1 (centres undefined)	-23	2	nt	nt	nt	nt
CCOc1ccccc1-c1cc(-c2ccc(OC)cc2)nc2c1c(=O)n(C)c(=O)n2C	-2	-6	8	0.9	3	nt
Cc1cc(C=C2C(=O)c3ccccc3C2=O)c(C)n1-c1cccc(C(=O)O)c1	61*	-2	17	0.8	2	47
O=C(Nc1ncc([N+](=O)[O-])s1)c1ccc2c(c1)OCO2	126*	1	nt	nt	nt	87*	Diaphorase 10uM=83*;Diaphorase 30uM=78*
COc1ccc(-c2ccnc3nc(Sc4ncc(C(F)(F)F)cc4Cl)nn23)cc1	18	5	4	1	5	nt
O=C(OCC(=O)N1CCN(C(=O)c2ccco2)CC1)c1cc(-c2ccc(Cl)c(Cl)c2Cl)nc2ccccc12	33	13	14	0.9	24	nt
Cc1ccc(C(=O)/C=C/C(=O)c2ccc(C)cc2)cc1	76*	16	1	1	3	51*	Diaphorase 10uM=-26;Diaphorase 30uM=-28
